Test results taken from ChEMBL document CHEMBL2021766, “Antiplasmodial activity of novel keto-enamine chalcone-chloroquine based hybrid pharmacophores” (Bioorg Med Chem, 2012).
≈ marks a conversion by molar mass, not a printed value.

Tests used:
Plasmodium yoelii [1] = test: Antimalarial activity against chloroquine-resistant Plasmodium yoelii N-67 infected Swiss mouse assessed as suppression of parasitemia at 100 mg/kg/day, po qd for 4 days measured on day 4; assay type: functional; conditions: N-67, 96 h
Procedure, shortened: (§1)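 Swiss mice infected with P. yoelii N-67 (1 × 10⁵ parasitized RBC, day 0). Test agents were given as aqueous suspensions with a few drops of Tween 80, orally at 100 mg/kg/day, once daily on days 0–3, to groups of five. Parasitaemia was read from thin blood smears on days 4 and 6. Percent suppression was calculated from group means versus untreated controls. Survival and cure were followed to day 30.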

Plasmodium falciparum = test: Antimalarial activity against chloroquine-sensitive ring stage Plasmodium falciparum 3D7 after 72 hrs by SYBR Green-I assay; assay type: functional, organism-based; conditions: 3D7, 72 h
Procedure, shortened: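 Asynchronous P. falciparum 3D7 culture (over 80% ring stages), 1.0% parasitized cell suspension at 0.8% parasitaemia, incubated with twofold serial dilutions at 37 °C, 5% CO2/air, 72 h. Lysis buffer with 1× SYBR Green-I added, 1 h at 37 °C. Fluorescence read at 485/530 nm excitation/emission. IC50 from triplicate experiments.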

Plasmodium yoelii [2] = test: Inhibition of beta-hematin formation in Plasmodium yoelii infected Swiss mouse plasma using hemin as substrate after 16 hrs by spectrophotometry; assay type: functional
Procedure, shortened: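 Plasma taken by cardiac puncture into 2.0% citrate from male Swiss mice (15–20 g) infected with 1 × 10^5 P. yoelii RBCs, at about 50% parasitemia. Mix: 100 mM sodium acetate pH 5.1, 50 µL plasma, 100 µM hemin, compound, in triplicate, 37 °C for 16 h with shaking. Pellet washed in Tris–HCl pH 7.4 with 2.5% SDS. IC50 = 50% inhibition; three experiments in triplicate.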

Plasmodium yoelii [3] = test: Antimalarial activity against chloroquine-resistant Plasmodium yoelii N-67 infected Swiss mouse assessed as mean survival time at 100 mg/kg/day, po qd for 4 days; assay type: functional; procedure, shortened: as §1
Plasmodium yoelii [4] = test: Antimalarial activity against chloroquine-resistant Plasmodium yoelii N-67 infected Swiss mouse assessed as suppression of parasitemia at 100 mg/kg/day, po qd for 4 days measured on day 6; assay type: functional; procedure, shortened: as §1
[5] = Selectivity index, ratio of CC50 for monkey Vero cells to IC50 for chloroquine-sensitive ring stage Plasmodium falciparum 3D7; assay type: functional
Procedure, shortened: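 Vero cells exposed to dilutions of test agents for 72 h; MTT read-out (modified Mosmann method); CC50 by non-linear regression. Ratio taken against the 3D7 IC50 from SYBR Green-I assay.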

Plasmodium yoelii [6] = test: Antimalarial activity against chloroquine-resistant Plasmodium yoelii N-67 infected Swiss mouse assessed as suppression of parasitemia at 20 mg/kg/day, po qd for 4 days measured on day 6; assay type: functional
Plasmodium yoelii [7] = test: Antimalarial activity against chloroquine-resistant Plasmodium yoelii N-67 infected Swiss mouse assessed as mean survival time at 20 mg/kg/day, po qd for 4 days; assay type: functional
Plasmodium yoelii [8] = test: Antimalarial activity against chloroquine-resistant Plasmodium yoelii N-67 infected Swiss mouse assessed as suppression of parasitemia at 10 mg/kg/day, po qd for 4 days measured on day 4; assay type: functional; conditions: N-67, 96 h
Plasmodium yoelii [9] = test: Antimalarial activity against chloroquine-resistant Plasmodium yoelii N-67 infected Swiss mouse assessed as suppression of parasitemia at 20 mg/kg/day, po qd for 4 days measured on day 4; assay type: functional; conditions: N-67, 96 h
Plasmodium yoelii [10] = test: Antimalarial activity against chloroquine-resistant Plasmodium yoelii N-67 infected Swiss mouse assessed as mean survival time at 10 mg/kg/day, po qd for 4 days; assay type: functional
Plasmodium yoelii [11] = test: Antimalarial activity against chloroquine-resistant Plasmodium yoelii N-67 infected Swiss mouse assessed as suppression of parasitemia at 10 mg/kg/day, po qd for 4 days measured on day 6; assay type: functional

Row | Compound | inhibition in vivo at 100 mg/kg/day (Plasmodium yoelii [1]) [%] | IC50 (Plasmodium falciparum) [µg/mL] | IC50 (Plasmodium yoelii [2]) [µg/mL] | MST (Plasmodium yoelii [3]) [days] | inhibition in vivo at 100 mg/kg/day (Plasmodium yoelii [4]) [%] | Ratio CC50/IC50 [5] | inhibition in vivo at 20 mg/kg/day (Plasmodium yoelii [6]) [%] | MST (Plasmodium yoelii [7]) [days] | inhibition in vivo at 10 mg/kg/day (Plasmodium yoelii [8]) [%] | inhibition in vivo at 20 mg/kg/day (Plasmodium yoelii [9]) [%] | MST (Plasmodium yoelii [10]) [days] | inhibition in vivo at 10 mg/kg/day (Plasmodium yoelii [11]) [%]
1 | CCC(C)C1=CC(/C=C/C(=O)c2ccccc2)=CC(=C\NCCNc2ccnc3cc(Cl)ccc23)/C1=O (configuration not stated) | 99.6 | 0.0136 (≈ 0.0266 µM) | 3.15 (≈ 6.15 µM) | 14.6 | 83.2 | 498.54 | – | – | – | – | – | –
2 | COc1cc(C(=O)/C=C/C2=CC(=C\NCCNc3ccnc4cc(Cl)ccc34)/C(=O)C(C)=C2)cc(OC)c1OC | 99.8 | 0.0107 (≈ 0.0191 µM) | 9.61 (≈ 17.2 µM) | 17 | 82.1 | 1392.22 | – | – | – | – | – | –
3 | COc1ccc(C(=O)/C=C/C2=CC(=C\Nc3ccc(Nc4ccnc5cc(Cl)ccc45)cc3)/C(=O)C(C)=C2)cc1 | – | 0.201 (≈ 0.366 µM) | 4.35 (≈ 7.94 µM) | – | – | 315.33 | – | – | – | – | – | –
4 | CC1=CC(/C=C/C(=O)c2ccc(C)cc2)=CC(=C\NCCNc2ccnc3cc(Cl)ccc23)/C1=O | 99.8 | 0.00975 (≈ 0.0201 µM) | 2.91 (≈ 6.01 µM) | 17.6 | 88.7 | 1034.23 | – | – | – | – | – | –
5 | CCN(CC)CCCC(C)Nc1ccnc2cc(Cl)ccc12 (configuration not stated) [CHLOROQUINE] | – | – | 3.65 (≈ 11.4 µM) | – | – | – | 93.9 | >28 | 99 | 99 | 13.6 | 93.6
6 | CC1=CC(/C=C/C(=O)c2ccc(O)cc2)=CC(=C\NCCNc2ccnc3cc(Cl)ccc23)/C1=O | – | 0.00363 (≈ 0.00747 µM) | 2.89 (≈ 5.95 µM) | – | – | 27548.21 | – | – | – | – | – | –
7 | CCC(C)C1=CC(/C=C/C(=O)c2ccc(Cl)cc2)=CC(=C\NCCNc2ccnc3cc(Cl)ccc23)/C1=O (configuration not stated) | – | 0.0179 (≈ 0.0328 µM) | 11.2 (≈ 20.5 µM) | – | – | 1014.51 | – | – | – | – | – | –
8 | CCC(C)C1=CC(/C=C/C(=O)c2cccs2)=CC(=C\NCCNc2ccnc3cc(Cl)ccc23)/C1=O (configuration not stated) | 99.4 | 0.0091 (≈ 0.0176 µM) | 2.62 (≈ 5.06 µM) | 18.2 | 86.7 | 1373.63 | – | – | – | – | – | –
9 | COc1ccc(C(=O)/C=C/C2=CC(=C\NCCCNc3ccnc4cc(Cl)ccc34)/C(=O)C(C)=C2)cc1 | – | 0.0388 (≈ 0.0754 µM) | 5.34 (≈ 10.4 µM) | – | – | 295.66 | – | – | – | – | – | –
10 | CC(C)(C)C1=CC(/C=C/C(=O)c2ccc(Br)cc2)=CC(=C\NCCNc2ccnc3cc(Cl)ccc23)/C1=O | 99.9 | 0.00464 (≈ 0.00785 µM) | 21.9 (≈ 37.1 µM) | 17.6 | 96.7 | 1883.62 | – | – | – | – | – | –
11 | CC1=CC(/C=C/C(=O)c2ccc(F)cc2)=CC(=C\NCCNc2ccnc3cc(Cl)ccc23)/C1=O | 99.5 | 0.0109 (≈ 0.0222 µM) | 2.91 (≈ 5.96 µM) | 15.6 | 83.5 | 1034.23 | – | – | – | – | – | –
12 | CC(C)(C)C1=CC(/C=C/C(=O)c2ccc(Cl)cc2)=CC(=C\NCCNc2ccnc3cc(Cl)ccc23)/C1=O | – | 0.0282 (≈ 0.0515 µM) | 8.06 (≈ 14.7 µM) | – | – | 868.3 | – | – | – | – | – | –
13 | CCC(C)C1=CC(/C=C/C(=O)c2ccco2)=CC(=C\NCCNc2ccnc3cc(Cl)ccc23)/C1=O (configuration not stated) | 99.5 | 0.00709 (≈ 0.0141 µM) | 2.89 (≈ 5.76 µM) | 17.6 | 85.8 | 1138.22 | – | – | – | – | – | –
14 | COc1ccc(C(=O)/C=C/C2=CC(=C\NCCNc3ccnc4cc(Cl)ccc34)/C(=O)C(C)=C2)cc1 | – | 0.0167 (≈ 0.0333 µM) | 3.01 (≈ 6.02 µM) | – | – | 1137.97 | – | – | – | – | – | –
